According to ChEMBL document CHEMBL3124823, “1,2,3-Triazole-containing derivatives of rupestonic acid: click-chemical synthesis and antiviral activities against influenza viruses” (Eur J Med Chem, 2014):
Values after ≈ are worked out from the molar mass of the structure shown.

Key:
[1] = test system: Influenza B virus; assay: Antiviral activity against Influenza B virus jifang/13/97 infected in MDCK cells assessed as inhibition of plaque formation after 3 to 4 days by crystal violet staining-based assay; type: functional, organism-based; conditions: jifang/13/97, MDCK
How it was run: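 Plaque reduction: MDCK monolayers in 12-well plates were PBS-washed and infected with influenza B in trypsin-free maintenance medium for 2 h at 37 °C, 5% CO2. Inoculum was removed and the cells washed three times. A 1.5% agarose/MEM overlay with trypsin (2 μg/ml) and drug was added. After 3-4 days, crystal violet (0.5%) plaque counts against no-drug wells gave IC50 by Reed & Muench. Ribavirin was the control.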

[2] = test system: Influenza B virus; assay: Ratio of ribavirin IC50 to compound IC50 for Influenza B virus jifang/13/97 infected in MDCK cells; type: functional
[3] = Selectivity index, ratio of TC50 for MDCK cells to IC50 for Influenza B virus jifang/13/97; type: toxicity, cell-based; conditions: dog, read-out: Selectivity Index
How it was run: (§1)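 Selectivity index = TC50 (MDCK, 48 h visual cytotoxicity) / IC50 from the 40 h CPE-inhibition assay for the given strain.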

[4] = test system: Influenza B virus; assay: Antiviral activity against Influenza B virus jifang/13/97 infected in MDCK cells assessed as inhibition of virus-induced cytopathicity after 40 hrs; type: functional, organism-based; conditions: jifang/13/97, MDCK
How it was run: (§2)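 CPE reduction in MDCK cells: cells grown 24 h at 37 °C, 5% CO2, then infected and held 2 h at 37 °C before the inoculum was removed. Threefold serial drug dilutions (8 levels from 20 mg/mL DMSO stocks) were added and incubated 40 h at 37 °C. CPE inhibition was scored against cell and virus controls to give IC50. Ribavirin and oseltamivir were the controls.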

[5] = test system: Influenza A virus; assay: Antiviral activity against Influenza A virus A/hanfang/359/95(H3N2) infected in MDCK cells assessed as inhibition of virus-induced cytopathicity after 40 hrs; type: functional, organism-based; how it was run: as §2
[6] = test system: Influenza A virus; assay: Antiviral activity against Influenza A virus (A/FM/1/1947(H1N1)) infected in MDCK cells assessed as inhibition of virus-induced cytopathicity after 40 hrs; type: functional, organism-based; conditions: A/Fort Monmouth/1/1947(H1N1); how it was run: as §2
[7] = Cytotoxicity against MDCK cells after 48 hrs; type: cell-based, Canis lupus familiaris; conditions: dog, read-out: TC50
How it was run: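 MDCK cells seeded at 25000 per well and cultured 24 h at 37 °C, 5% CO2. Threefold dilutions were added to the monolayer and culture continued 48 h. Cytopathic changes were recorded by observation, and TC50 was calculated by the Reed & Muench method.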

[8] = Selectivity index, ratio of TC50 for MDCK cells to IC50 for Influenza A virus (A/FM/1/1947(H1N1)); type: toxicity, cell-based; conditions: dog, read-out: Selectivity Index; how it was run: as §1
[9] = Selectivity index, ratio of TC50 for MDCK cells to IC50 for Influenza A virus A/hanfang/359/95(H3N2); type: toxicity, cell-based; conditions: dog, read-out: Selectivity Index; how it was run: as §1
[10] = Selectivity index, ratio of TC50 for MDCK cells to IC50 for Influenza A virus (A/Tianjinjinnan/15/2009/H1N1); type: toxicity, cell-based; conditions: dog, read-out: Selectivity Index; how it was run: as §1

SMILES	IC50 [1] [µg/mL]	Ratio IC50 [2]	selectivity ratio [3]	IC50 [4] [µg/mL]	IC50 [5] [µg/mL]	IC50 [6] [µg/mL]	CC50 at 48 h [7] [µg/mL]	selectivity ratio [8]	selectivity ratio [9]	selectivity ratio [10]
C=C(C(=O)NCc1cn(Cc2ccc(F)cc2)nn1)[C@@H]1CC[C@H](C)[C@@H]2CC(=O)C(C)=C2C1	0.73 (≈ 1.67 µM)	>4	43.8	3.92 (≈ 8.98 µM)	> 66.7	≥ 66.7	116 (≈ 265 µM)	–	–	–
C=C(C(=O)OCc1cn(Cc2ccccc2F)nn1)[C@@H]1CC[C@H](C)[C@@H]2CC(=O)C(C)=C2C1	0.91 (≈ 2.08 µM)	>4	29.7	2.26 (≈ 5.17 µM)	> 22.2	> 22.2	66.7 (≈ 152 µM)	–	–	–
C=C(C(=O)OCc1cn(C2C=CCCC2)nn1)[C@@H]1CC[C@H](C)[C@@H]2CC(=O)C(C)=C2C1 (stereo partly specified)	3.28 (≈ 8.01 µM)	–	≥ 4.3	≥ 5.14	> 7.41	2.82 (≈ 6.89 µM)	22.2 (≈ 54.3 µM)	8	–	–
C=C(C(=O)OCc1cn(C2CCCCC2)nn1)[C@@H]1CC[C@H](C)[C@@H]2CC(=O)C(C)=C2C1	–	–	6.5	18.5 (≈ 45 µM)	≥ 66.7	66.7 (≈ 162 µM)	115 (≈ 281 µM)	1.73	≥ 1.73	1.98
C=C(C(=O)NCc1cn(Cc2ccccc2Cl)nn1)[C@@H]1CC[C@H](C)[C@@H]2CC(=O)C(C)=C2C1	0.21 (≈ 0.464 µM)	>4	22.5	1.71 (≈ 3.77 µM)	> 7.41	> 7.41	38.5 (≈ 85 µM)	–	–	–
C=C(C(=O)NCc1cn(Cc2cccc(Cl)c2)nn1)[C@@H]1CC[C@H](C)[C@@H]2CC(=O)C(C)=C2C1	–	>4	3.9	7.41 (≈ 16.4 µM)	> 7.41	> 7.41	28.6 (≈ 63.2 µM)	–	–	–
C=C(C(=O)NCc1cn(Cc2ccc(Cl)cc2)nn1)[C@@H]1CC[C@H](C)[C@@H]2CC(=O)C(C)=C2C1	–	>4	8.55	2.09 (≈ 4.61 µM)	> 2.47	> 2.47	17.2 (≈ 38.1 µM)	–	–	–
C=C(C(=O)NCc1cn(Cc2cccc(F)c2)nn1)[C@@H]1CC[C@H](C)[C@@H]2CC(=O)C(C)=C2C1	–	>4	14.3	4.71 (≈ 10.8 µM)	> 22.2	> 22.2	66.7 (≈ 153 µM)	–	–	–
C=C(C(=O)NCc1cn(Cc2ccc(Cl)c(Cl)c2)nn1)[C@@H]1CC[C@H](C)[C@@H]2CC(=O)C(C)=C2C1	–	>4	9.9	6.79 (≈ 13.9 µM)	17.5 (≈ 35.9 µM)	≥ 17.2	66.7 (≈ 137 µM)	–	4.1	3
C=C(C(=O)NCc1cn(C2C=CCCC2)nn1)[C@@H]1CC[C@H](C)[C@@H]2CC(=O)C(C)=C2C1 (stereo partly specified)	–	–	7.85	13.4 (≈ 32.8 µM)	> 22.2	9.75 (≈ 23.9 µM)	96.2 (≈ 235 µM)	9.86	–	4.96
C=C(C(=O)NCc1cn(C2CCCCC2)nn1)[C@@H]1CC[C@H](C)[C@@H]2CC(=O)C(C)=C2C1	–	–	1.95	19.7 (≈ 48.1 µM)	> 7.41	> 7.41	38.5 (≈ 93.7 µM)	–	–	1.73
C=C(C(=O)OCc1cn(Cc2cccc(C)c2)nn1)[C@@H]1CC[C@H](C)[C@@H]2CC(=O)C(C)=C2C1	–	–	≥ 4	≥ 9.54	> 22.2	12.3 (≈ 28.4 µM)	38.5 (≈ 88.8 µM)	3.76	–	1.98
C=C(C(=O)OCc1cn(Cc2ccc(OC)cc2)nn1)[C@@H]1CC[C@H](C)[C@@H]2CC(=O)C(C)=C2C1	–	–	≥ 2.1	≥ 22.2	> 22.2	19.7 (≈ 43.9 µM)	46.2 (≈ 103 µM)	2.68	–	2.08
C=C(C(=O)OCc1cn(Cc2ccccc2Cl)nn1)[C@@H]1CC[C@H](C)[C@@H]2CC(=O)C(C)=C2C1	–	–	10.4	14.8 (≈ 32.6 µM)	40.2 (≈ 88.5 µM)	> 66.7	115 (≈ 254 µM)	–	3.31	1.98
CCOC(=O)C1=C[C@@H](OC(CC)CC)[C@H](NC(C)=O)[C@@H](N)C1 [OSELTAMIVIR]	–	–	–	–	1 (≈ 3.2 µM)	2.81 (≈ 8.99 µM)	1260 (≈ 4030 µM)	448	1240	–
C=C(C(=O)O)[C@@H]1CC[C@H](C)[C@@H]2CC(=O)C(C)=C2C1 [PECHUELOIC ACID]	–	–	> 4030	181 (≈ 727 µM)	–	4650 (≈ 18700 µM)	248 (≈ 999 µM)	> 111	25.8	> 1340
NC(=O)c1ncn([C@@H]2O[C@H](CO)[C@@H](O)[C@H]2O)n1 [RIBAVIRIN]	3.27 (≈ 13.4 µM)	–	206	7.84 (≈ 32.1 µM)	5.59 (≈ 22.9 µM)	1.92 (≈ 7.86 µM)	–	820	213	185
